Assay results as given in ChEMBL document CHEMBL1138207, “Engineering of a VPAC2 receptor peptide agonist to impart dipeptidyl peptidase IV stability and enhance in vivo glucose disposal” (J Med Chem, 2006).

How the values were obtained:
[1] = molecular target: T1, Vasoactive intestinal polypeptide receptor 1 (Homo sapiens, UniProt P32241); assay: Activity at human VPAC1 receptor in CHO cells by measuring cAMP accumulation; format: functional, cell-based
T1 sequence (P32241 whole entry): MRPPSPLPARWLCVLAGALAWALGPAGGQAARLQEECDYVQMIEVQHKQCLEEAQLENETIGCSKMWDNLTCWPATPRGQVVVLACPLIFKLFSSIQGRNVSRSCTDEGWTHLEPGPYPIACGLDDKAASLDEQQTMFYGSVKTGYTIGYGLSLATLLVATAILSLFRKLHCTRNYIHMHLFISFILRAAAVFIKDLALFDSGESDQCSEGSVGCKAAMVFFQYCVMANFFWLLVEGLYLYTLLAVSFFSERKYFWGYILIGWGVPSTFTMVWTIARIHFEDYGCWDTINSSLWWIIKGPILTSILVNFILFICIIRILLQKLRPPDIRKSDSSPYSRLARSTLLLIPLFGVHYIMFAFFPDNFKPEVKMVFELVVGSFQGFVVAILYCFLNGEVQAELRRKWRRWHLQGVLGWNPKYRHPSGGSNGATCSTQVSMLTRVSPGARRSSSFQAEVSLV
In short: (§1)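 CHO cells transfected with human PAC1, VPAC1 or VPAC2 receptor were incubated with peptide for 15 min at 37 °C. Buffer: HEPES pH 7.4 saline with 1% BSA, bacitracin and 100 µM IBMX as phosphodiesterase inhibitor. cAMP was measured by competitive 125I-cAMP scintillation proximity assay. Curves were fit to a single-site model.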

[2] = molecular target: T2, Pituitary adenylate cyclase-activating polypeptide type I receptor (Homo sapiens, UniProt P41586); assay: Activity at human PAC1 receptor in CHO cells by measuring cAMP accumulation; format: cell-based; in short: as §1
T2 sequence (P41586 whole entry): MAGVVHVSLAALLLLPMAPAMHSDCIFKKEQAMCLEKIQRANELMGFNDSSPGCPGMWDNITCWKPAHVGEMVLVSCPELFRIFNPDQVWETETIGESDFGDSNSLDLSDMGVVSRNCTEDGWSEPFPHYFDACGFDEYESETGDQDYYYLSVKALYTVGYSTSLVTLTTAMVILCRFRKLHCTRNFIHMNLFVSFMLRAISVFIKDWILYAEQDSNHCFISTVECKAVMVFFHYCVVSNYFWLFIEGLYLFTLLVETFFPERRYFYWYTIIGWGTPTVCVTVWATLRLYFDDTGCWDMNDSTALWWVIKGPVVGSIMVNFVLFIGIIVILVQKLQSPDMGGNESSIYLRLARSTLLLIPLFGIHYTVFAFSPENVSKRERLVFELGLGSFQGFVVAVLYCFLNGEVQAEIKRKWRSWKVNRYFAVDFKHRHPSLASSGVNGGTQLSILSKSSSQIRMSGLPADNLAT

[3] = molecular target: T1, Vasoactive intestinal polypeptide receptor 1; assay: Displacement of [125I]PACAP27 from human VPAC1 receptor expressed in CHO cells; format: cell-based
In short: (§2)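 Membranes (10 µg) from CHO cells transfected with human PAC1, VPAC1 or VPAC2 receptor were incubated with 0.1 nM 125I-PACAP27 and competing peptide for 20 min at 37 °C. Buffer: 20 mM HEPES pH 7.4, 0.5% BSA, CaCl2, bacitracin. Reactions were stopped on ice. Bound ligand was collected by filtration on PEI-treated filters and counted by scintillation. Data were fit to a single-site model.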

[4] = molecular target: T2, Pituitary adenylate cyclase-activating polypeptide type I receptor; assay: Displacement of [125I]PACAP27 from human PAC1 receptor expressed in CHO cells; format: cell-based; in short: as §2

Compound `CC[C@H](C)[C@H](NC(=O)CNC(=O)[C@H](CC(=O)O)NC(=O)[C@H](CO)NC(=O)[C@@H](N)Cc1cnc[nH]1)C(=O)N[C@@H](Cc1ccccc1)C(=O)N[C@H](C(=O)N[C@@H](CC(=O)O)C(=O)N[C@@H](CO)C(=O)N[C@@H](Cc1ccc(O)cc1)C(=O)N[C@@H](CO)C(=O)N[C@@H](CCCN=C(N)N)C(=O)N[C@@H](Cc1ccc(O)cc1)C(=O)N[C@@H](CCCN=C(N)N)C(=O)N[C@@H](CCCCN)C(=O)N[C@@H](CCC(N)=O)C(=O)N[C@@H](CCSC)C(=O)N[C@@H](C)C(=O)N[C@H](C(=O)N[C@@H](CCCCN)C(=O)N[C@@H](CCCCN)C(=O)N[C@@H](Cc1ccc(O)cc1)C(=O)N[C@@H](CC(C)C)C(=O)N[C@@H](C)C(=O)N[C@@H](C)C(=O)N[C@H](C(=O)N[C@@H](CC(C)C)C(=O)O)C(C)C)C(C)C)[C@@H](C)O` has an EC50 [1] of 0.6 nM, an EC50 [2] of 0.13 nM and an IC50 [3] of 12 nM. The IC50 [4] was 3 nM.
